Reference: ChEMBL document CHEMBL1152792, “Synthesis and anticonvulsant activity of amino acid-derived sulfamides” (J Med Chem, 2009)
The source made the active and inactive calls. No cut-off for these calls is given here.

These compounds were tested on Mus musculus (assay: Anticonvulsant activity in albino mouse at 30 mg/kg, ip after 0.5 hrs by MES test). Conditions: not given.
Assay type: functional, organism-based
Set-up: dose 30 mg/kg
Outline: (§1)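 NIH Anticonvulsant Drug Development (ADD) program phase I screen in adult male albino mice (18–23 g). Compound given ip in 30% PEG 400 and 10% water at 0.01 mL/g body weight. Seizures were induced electrically (MES) or chemically (PTZ), and animals were tested 0.5 and 4 h after dosing. Result scored as protected/tested animals.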

Row | SMILES | Activity
1 | COC(=O)CCNS(=O)(=O)NC1CCCCC1 | inactive
2 | CCCC(CCC)CN(C(=O)OC(C)(C)C)S(=O)(=O)NCC(=O)OC | inactive
3 | COC(=O)CCNS(=O)(=O)NC(=O)OC(C)(C)C | inactive

These compounds were tested on Mus musculus (assay: Anticonvulsant activity in albino mouse at 100 mg/kg, ip after 0.5 hrs by MES test). Conditions: not given.
Assay type: functional, organism-based
Set-up: dose 100 mg/kg
Outline: as §1

Row | SMILES | Activity
4 | CCCC(CCC)CN(C(=O)OC(C)(C)C)S(=O)(=O)NCC(=O)OC | inactive
5 | COC(=O)CCNS(=O)(=O)NC(=O)OC(C)(C)C | inactive

What follows are compounds tested on Mus musculus (assay: Anticonvulsant activity in albino mouse at 300 mg/kg, ip after 0.5 hrs by MES test). Conditions: not given.
Assay type: functional, organism-based
Set-up: dose 300 mg/kg
Outline: as §1

Row | SMILES | Activity
6 | COC(=O)CCNS(=O)(=O)NC1CCCCC1 | inactive
7 | CCCC(CCC)CN(C(=O)OC(C)(C)C)S(=O)(=O)NCC(=O)OC | inactive

These compounds were tested on Mus musculus (assay: Anticonvulsant activity in albino mouse at 30 mg/kg, ip after 4 hrs by MES test). Conditions: not given.
Assay type: functional, organism-based
Set-up: dose 30 mg/kg
Outline: as §1

Row | SMILES | Activity
8 | COC(=O)CCNS(=O)(=O)NC1CCCCC1 | inactive
9 | CCCC(CCC)CN(C(=O)OC(C)(C)C)S(=O)(=O)NCC(=O)OC | inactive
10 | COC(=O)CCNS(=O)(=O)NC(=O)OC(C)(C)C | inactive

Each compound was assayed on Mus musculus (assay: Anticonvulsant activity in albino mouse at 100 mg/kg, ip after 4 hrs by MES test). Conditions: not given.
Assay type: functional, organism-based
Set-up: dose 100 mg/kg
Outline: as §1

Row | SMILES | Activity
11 | CCCC(CCC)CN(C(=O)OC(C)(C)C)S(=O)(=O)NCC(=O)OC | inactive
12 | COC(=O)CCNS(=O)(=O)NC(=O)OC(C)(C)C | inactive

Each compound was assayed on Mus musculus (assay: Anticonvulsant activity in albino mouse at 300 mg/kg, ip after 4 hrs by MES test). Conditions: not given.
Assay type: functional, organism-based
Set-up: dose 300 mg/kg
Outline: as §1

Row | SMILES | Activity
13 | COC(=O)CCNS(=O)(=O)NC1CCCCC1 | inactive
14 | COC(=O)CCNS(=O)(=O)NC(=O)OC(C)(C)C | inactive

Each compound was assayed on Mus musculus (assay: Anticonvulsant activity in albino mouse at 30 mg/kg, ip after 0.5 hrs by PTZ test). Conditions: not given.
Assay type: functional, organism-based
Set-up: dose 30 mg/kg
Outline: as §1

Row | SMILES | Activity
15 | CCCC(CCC)CN(C(=O)OC(C)(C)C)S(=O)(=O)NCC(=O)OC | inactive
16 | COC(=O)CCNS(=O)(=O)NC(=O)OC(C)(C)C | inactive

Each compound was assayed on Mus musculus (assay: Anticonvulsant activity in albino mouse at 100 mg/kg, ip after 0.5 hrs by PTZ test). Conditions: not given.
Assay type: functional, organism-based
Set-up: dose 100 mg/kg
Outline: as §1

Row | SMILES | Activity
17 | CCCC(CCC)CN(C(=O)OC(C)(C)C)S(=O)(=O)NCC(=O)OC | inactive
18 | COC(=O)CCNS(=O)(=O)NC(=O)OC(C)(C)C | inactive

The compounds below were run on Mus musculus (assay: Anticonvulsant activity in albino mouse at 300 mg/kg, ip after 0.5 hrs by PTZ test). Conditions: not given.
Assay type: functional, organism-based
Set-up: dose 300 mg/kg
Outline: as §1

Row | SMILES | Activity
19 | CCCC(CCC)CN(C(=O)OC(C)(C)C)S(=O)(=O)NCC(=O)OC | inactive
20 | COC(=O)CCNS(=O)(=O)NC(=O)OC(C)(C)C | inactive

Each compound was assayed on Mus musculus (assay: Anticonvulsant activity in albino mouse at 30 mg/kg, ip after 4 hrs by PTZ test). Conditions: not given.
Assay type: functional, organism-based
Set-up: dose 30 mg/kg
Outline: as §1

Row | SMILES | Activity
21 | CCCC(CCC)CN(C(=O)OC(C)(C)C)S(=O)(=O)NCC(=O)OC | inactive
22 | COC(=O)CCNS(=O)(=O)NC(=O)OC(C)(C)C | inactive

These compounds were tested on Mus musculus (assay: Anticonvulsant activity in albino mouse at 100 mg/kg, ip after 4 hrs by PTZ test). Conditions: not given.
Assay type: functional, organism-based
Set-up: dose 100 mg/kg
Outline: as §1

Row | SMILES | Activity
23 | CCCC(CCC)CN(C(=O)OC(C)(C)C)S(=O)(=O)NCC(=O)OC | inactive
24 | COC(=O)CCNS(=O)(=O)NC(=O)OC(C)(C)C | inactive

Each compound was assayed on Mus musculus (assay: Anticonvulsant activity in albino mouse at 300 mg/kg, ip after 4 hrs by PTZ test). Conditions: not given.
Assay type: functional, organism-based
Set-up: dose 300 mg/kg
Outline: as §1

Row | SMILES | Activity
25 | CCCC(CCC)CN(C(=O)OC(C)(C)C)S(=O)(=O)NCC(=O)OC | inactive
26 | COC(=O)CCNS(=O)(=O)NC(=O)OC(C)(C)C | inactive

These compounds were tested on Mus musculus (assay: Toxicity in albino mouse at 30 mg/kg, ip after 0.5 hrs by rotarod test). Conditions: in vivo.
Assay type: organism-based
Set-up: dose 30 mg/kg, route intraperitoneal
Outline: (§2)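 Neurotoxicity was screened by the standardized rotarod test in the ADD phase I protocol. Adult male albino mice (18–23 g) received compound ip in 30% PEG 400 and 10% water at 0.01 mL/g. Animals were tested 0.5 and 4 h post-dose. Result scored as toxic/tested animals.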

Row | SMILES | Activity
27 | COC(=O)CCNS(=O)(=O)NC1CCCCC1 | Non-toxic
28 | CCCC(CCC)CN(C(=O)OC(C)(C)C)S(=O)(=O)NCC(=O)OC | Non-toxic
29 | COC(=O)CCNS(=O)(=O)NC(=O)OC(C)(C)C | Non-toxic

What follows are compounds tested on Mus musculus (assay: Toxicity in albino mouse at 100 mg/kg, ip after 0.5 hrs by rotarod test). Conditions: in vivo.
Assay type: organism-based
Set-up: dose 100 mg/kg, route intraperitoneal
Outline: as §2

Row | SMILES | Activity
30 | COC(=O)CCNS(=O)(=O)NC1CCCCC1 | Non-toxic
31 | CCCC(CCC)CN(C(=O)OC(C)(C)C)S(=O)(=O)NCC(=O)OC | Non-toxic
32 | COC(=O)CCNS(=O)(=O)NC(=O)OC(C)(C)C | Non-toxic

The compounds below were run on Mus musculus (assay: Toxicity in albino mouse at 300 mg/kg, ip after 0.5 hrs by rotarod test). Conditions: in vivo.
Assay type: organism-based
Set-up: dose 300 mg/kg, route intraperitoneal
Outline: as §2

Row | SMILES | Activity
33 | COC(=O)CCNS(=O)(=O)NC1CCCCC1 | Non-toxic
34 | CCCC(CCC)CN(C(=O)OC(C)(C)C)S(=O)(=O)NCC(=O)OC | Non-toxic
35 | COC(=O)CCNS(=O)(=O)NC(=O)OC(C)(C)C | Non-toxic

These compounds were tested on Mus musculus (assay: Toxicity in albino mouse at 30 mg/kg, ip after 4 hrs by rotarod test). Conditions: in vivo.
Assay type: organism-based
Set-up: dose 30 mg/kg, route intraperitoneal
Outline: as §2

Row | SMILES | Activity
36 | COC(=O)CCNS(=O)(=O)NC1CCCCC1 | Non-toxic
37 | CCCC(CCC)CN(C(=O)OC(C)(C)C)S(=O)(=O)NCC(=O)OC | Non-toxic
38 | COC(=O)CCNS(=O)(=O)NC(=O)OC(C)(C)C | Non-toxic

Each compound was assayed on Mus musculus (assay: Toxicity in albino mouse at 100 mg/kg, ip after 4 hrs by rotarod test). Conditions: in vivo.
Assay type: organism-based
Set-up: dose 100 mg/kg, route intraperitoneal
Outline: as §2

Row | SMILES | Activity
39 | COC(=O)CCNS(=O)(=O)NC1CCCCC1 | Non-toxic
40 | CCCC(CCC)CN(C(=O)OC(C)(C)C)S(=O)(=O)NCC(=O)OC | Non-toxic
41 | COC(=O)CCNS(=O)(=O)NC(=O)OC(C)(C)C | Non-toxic

The compounds below were run on Mus musculus (assay: Toxicity in albino mouse at 300 mg/kg, ip after 4 hrs by rotarod test). Conditions: in vivo.
Assay type: organism-based
Set-up: dose 300 mg/kg, route intraperitoneal
Outline: as §2

Row | SMILES | Activity
42 | COC(=O)CCNS(=O)(=O)NC1CCCCC1 | Non-toxic
43 | CCCC(CCC)CN(C(=O)OC(C)(C)C)S(=O)(=O)NCC(=O)OC | Non-toxic
44 | COC(=O)CCNS(=O)(=O)NC(=O)OC(C)(C)C | Non-toxic
